Assay results published in ChEMBL document CHEMBL1154100, “Tetrahydroisoquinolines as dopaminergic ligands: 1-Butyl-7-chloro-6-hydroxy-tetrahydroisoquinoline, a new compound with antidepressant-like activity in mice” (Bioorg Med Chem, 2009).
Active and inactive are the calls of the source. No cut-off for these calls is given here.

Assays:
[1] = biological target: Sodium-dependent dopamine transporter (Rattus norvegicus) (UniProt P23977); test: Inhibition of DAT in Wistar rat striatal synaptosomes at 100 uM by [3H]dopamine uptake assay; type: subcellular; settings: Brain
Method in brief: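 Synaptosomes were prepared from female Wistar rat striatum at 0–4 °C. Tissue was homogenized in 0.32 M sucrose, spun twice at 1000g for 10 min, and the pooled supernatants were spun at 16,000g for 30 min. The pellet was taken up in Krebs medium (pH 7.6, with glucose). Samples were preincubated for 10 min at 37 °C with pargyline, then given 0.5 nM final [³H]dopamine for 10 min. Uptake was stopped by ice-cold dilution and rapid fiberglass filtration.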

[2] = biological target: D(1A) dopamine receptor (Rattus norvegicus, UniProt P18901); test: Displacement of [3H]SCH23390 from dopamine D1 receptor in Wistar rat striatal membrane by liquid scintillation counting; type: cell membranes, Striatum
Method in brief: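 Female Wistar rat striatum homogenized in 50 mM Tris-HCl pH 7.4, then washed twice at 49,000g. Membranes were resuspended in Tris-ions buffer (NaCl, CaCl2, KCl, MgCl2, 0.1% ascorbate). [3H]-SCH23390 displacement was read by filtration and scintillation counting. Ki was derived using KD 0.36 nM; 3–6 independent runs in duplicate, mean SEM.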

[3] = biological target: D(2) dopamine receptor (Rattus norvegicus, UniProt P61169); test: Displacement of [3H]raclopride from dopamine D2 receptor in Wistar rat striatal membrane by liquid scintillation counting; type: cell membranes, Striatum
Method in brief: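 Striata from female Wistar rats (200–220 g) were homogenized in 50 mM Tris-HCl (pH 7.4) and centrifuged twice at 49,000g for 15 min at 4 °C. Membranes were resuspended in Tris buffer containing 120 mM NaCl, 2 mM CaCl₂, 5 mM KCl, 1 mM MgCl₂ and 0.1% ascorbic acid (pH 7.4). Samples were filtered, washed with cold buffer and counted by scintillation. Ki was derived using a [³H]raclopride KD of 1,25 nM, from 3–6 determinations run in duplicate.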

[4] = species: Rattus norvegicus; test: Selectivity for Wistar rat dopamine D2 receptor over Wistar rat dopamine D1 receptor

Sodium-dependent dopamine transporter (Rattus norvegicus), sequence (P23977 whole entry): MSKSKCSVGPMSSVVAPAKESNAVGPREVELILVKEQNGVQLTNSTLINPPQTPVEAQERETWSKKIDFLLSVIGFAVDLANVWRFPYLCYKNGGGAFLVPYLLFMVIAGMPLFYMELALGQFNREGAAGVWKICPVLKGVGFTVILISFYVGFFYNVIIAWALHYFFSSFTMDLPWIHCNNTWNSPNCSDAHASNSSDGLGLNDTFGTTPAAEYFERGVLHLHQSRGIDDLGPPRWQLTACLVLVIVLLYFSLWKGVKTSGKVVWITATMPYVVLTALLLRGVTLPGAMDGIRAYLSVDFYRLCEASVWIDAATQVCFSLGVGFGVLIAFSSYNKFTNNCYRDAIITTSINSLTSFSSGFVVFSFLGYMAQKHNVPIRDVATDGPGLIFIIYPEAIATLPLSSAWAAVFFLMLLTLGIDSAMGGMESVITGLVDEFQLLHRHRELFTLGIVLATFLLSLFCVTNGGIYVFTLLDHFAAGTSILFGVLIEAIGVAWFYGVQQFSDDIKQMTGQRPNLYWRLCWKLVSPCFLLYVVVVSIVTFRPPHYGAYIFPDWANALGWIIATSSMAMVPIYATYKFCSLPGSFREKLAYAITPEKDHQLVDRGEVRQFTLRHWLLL
D(2) dopamine receptor, sequence (P61169 whole entry): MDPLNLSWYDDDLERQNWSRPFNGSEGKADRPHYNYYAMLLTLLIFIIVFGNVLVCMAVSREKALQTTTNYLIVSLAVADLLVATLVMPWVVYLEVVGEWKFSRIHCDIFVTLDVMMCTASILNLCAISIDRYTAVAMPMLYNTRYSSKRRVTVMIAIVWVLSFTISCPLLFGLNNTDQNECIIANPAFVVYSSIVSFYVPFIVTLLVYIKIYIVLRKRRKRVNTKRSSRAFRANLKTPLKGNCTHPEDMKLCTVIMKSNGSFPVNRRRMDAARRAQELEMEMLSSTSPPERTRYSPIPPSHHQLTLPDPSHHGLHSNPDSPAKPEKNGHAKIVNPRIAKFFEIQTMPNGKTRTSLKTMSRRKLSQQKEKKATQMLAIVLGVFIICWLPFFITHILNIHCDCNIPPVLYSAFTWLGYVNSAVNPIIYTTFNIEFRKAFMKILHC
D(1A) dopamine receptor, sequence (P18901 whole entry): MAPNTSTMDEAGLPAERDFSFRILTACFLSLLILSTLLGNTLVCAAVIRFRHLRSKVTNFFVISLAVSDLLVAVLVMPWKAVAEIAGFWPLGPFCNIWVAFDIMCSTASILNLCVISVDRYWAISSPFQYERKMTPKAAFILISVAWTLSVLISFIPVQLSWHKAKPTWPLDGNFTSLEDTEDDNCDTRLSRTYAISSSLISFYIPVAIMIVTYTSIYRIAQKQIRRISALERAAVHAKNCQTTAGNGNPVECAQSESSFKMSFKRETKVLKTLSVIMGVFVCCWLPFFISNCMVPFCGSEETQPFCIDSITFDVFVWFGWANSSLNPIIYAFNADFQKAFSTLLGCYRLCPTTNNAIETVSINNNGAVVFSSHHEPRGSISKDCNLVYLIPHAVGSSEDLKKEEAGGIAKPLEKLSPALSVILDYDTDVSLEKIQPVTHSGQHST

COc1cc2c(cc1Cl)CCN(C)C2c1ccccc1 (configuration not stated)
Activity [1]: inactive
Ki [2]: 815 nM
Ki ([3]; read-out: pKi (converted)): 2140 nM
fold change (FC) [4]: 0.3

Oc1cc2c(cc1Cl)CCNC2Cc1ccccc1 (configuration not stated)
Activity [1]: inactive
Ki [2]: 326 nM
Ki ([3]; read-out: Ki): 71 nM
Ki ([3]; read-out: pKi (converted)): 66.4 nM
fold change (FC) [4]: 4.8

CCCCC1c2cc(O)c(Cl)cc2CCN1C (configuration not stated)
Activity [1]: inactive
Ki [2]: 1140 nM
Ki ([3]; read-out: pKi (converted)): 395 nM
fold change (FC) [4]: 2.3

CCCCC1NCCc2cc(Cl)c(OC)cc21 (configuration not stated)
Activity [1]: inactive
Ki [2]: 17300 nM
Ki ([3]; read-out: pKi (converted)): 780 nM
fold change (FC) [4]: 20
